Results: ChEMBL document CHEMBL1131524, “Azapeptides as inhibitors and active site titrants for cysteine proteinases” (J Med Chem, 1998)

Target: Cathepsin B (Bos taurus) (UniProt P07688)
Experiment: The apparent second-order rate constant for inactivation of bovine cathepsin B enzyme. Apparent rate constant was determined from repeats of Kobs vs [I] using at least 5 values of [I], where I=0.2 mM
Procedure, shortened: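 Bovine spleen cathepsin B, activated with 10 mM dithiothreitol, in 25 mM sodium acetate pH 5.3 with 1 mM EDTA and 20% CH3CN (v/v). Substrate 80 μM Cbz-Lys-ONp; hydrolysis followed at 326 nm (Δε 9060 M⁻¹ cm⁻¹). Enzyme concentration set by E-64 titration. Kitz–Wilson analysis: k_obsd from slopes of semilog plots of activity vs time.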

Q: Which k obs / 1 does the source give for `CC(=O)N[C@@H](Cc1ccccc1)C(=O)NN(C)C(=O)Oc1ccccc1` here?
A: The k obs / 1 was 18.

Target: T1, Papain (Carica papaya) (UniProt P00784)
T1 sequence (whole entry): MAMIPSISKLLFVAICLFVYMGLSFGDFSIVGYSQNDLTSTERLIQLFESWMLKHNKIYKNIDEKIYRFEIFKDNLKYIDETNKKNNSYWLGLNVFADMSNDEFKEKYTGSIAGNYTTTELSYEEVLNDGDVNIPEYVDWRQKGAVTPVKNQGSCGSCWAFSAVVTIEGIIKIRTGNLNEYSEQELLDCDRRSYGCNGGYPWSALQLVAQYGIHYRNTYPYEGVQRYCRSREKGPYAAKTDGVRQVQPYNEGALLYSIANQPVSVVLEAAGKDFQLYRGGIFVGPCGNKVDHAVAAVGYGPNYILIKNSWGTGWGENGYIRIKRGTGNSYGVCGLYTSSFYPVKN
Experiment: Specificity constant is determined from the ratio of the inactivation rate constants (Kcat/Km)of the papain.

Q: For `NCCCC[C@H](NC(=O)OCc1ccccc1)C(=O)Oc1ccc([N+](=O)[O-])cc1`, which k cat/Km is on record?
A: Its k cat/Km is 853000 M⁻¹ s⁻¹.

Target: Cathepsin B (Bos taurus) (UniProt P07688)
Experiment: The apparent second-order rate constant for inactivation of bovine cathepsin B enzyme. Apparent rate constant was determined from repeats of Kobs vs [I] using at least 5 values of [I].
Procedure, shortened: (§1)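 Bovine spleen cathepsin B was activated with 10 mM dithiothreitol, and its active concentration was set by E-64 titration. Assays ran in 25 mM sodium acetate, 1 mM EDTA, pH 5.3, with 20% CH3CN and 80 μM Cbz-Lys-ONp, monitored at 326 nm. Inactivation was analysed by Kitz–Wilson, with kobsd from semilog plots of activity versus time.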

Q: Which k2/Ki does the source give for `CC(=O)N[C@@H](Cc1ccccc1)C(=O)NNC(=O)Oc1ccccc1` here?
A: The k2/Ki was 7730 M⁻¹ s⁻¹.

Q: With `CC(=O)N[C@@H](Cc1ccccc1)C(=O)NNC(=O)OCCCl` as the compound, how does the k2/Ki read?
A: Its k2/Ki is 54 M⁻¹ s⁻¹.

Q: Which k2/Ki does the source give for `CC(=O)N[C@@H](Cc1ccccc1)C(=O)NNC(=O)OCC(Cl)(Cl)Cl` here?
A: Its k2/Ki is 730 M⁻¹ s⁻¹.

Q: With `CC(=O)N[C@@H](Cc1ccccc1)C(=O)NNC(=O)Nc1ccc([N+](=O)[O-])cc1` as the compound, how does the k2/Ki read?
A: The k2/Ki was 0 M⁻¹ s⁻¹.

Q: How did the k2/Ki turn out when `CC(=O)N[C@@H](Cc1ccccc1)C(=O)NNC(=O)OCc1ccccc1` was run?
A: Its k2/Ki is 310 M⁻¹ s⁻¹.

Q: With `CC(=O)N[C@@H](Cc1ccccc1)C(=O)NNC(N)=O` as the compound, how does the k2/Ki read?
A: The k2/Ki was 0 M⁻¹ s⁻¹.

Q: How did the k2/Ki turn out when `CC(=O)N[C@@H](Cc1ccccc1)C(=O)NNC(=O)OCCBr` was run?
A: The k2/Ki was 90 M⁻¹ s⁻¹.

Target: T1, Papain (Carica papaya)
Experiment: The apparent second-order rate constant for inactivation of papain enzyme. Apparent rate constant was determined from repeats of Kobs vs [I] using at least 5 values of [I] where I=0.95 mM
Procedure, shortened: (§2)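 Papain purified from mercuripapain on Hg-Sepharose, then activated with L-cysteine for 15 min at room temperature in 50 mM K2HPO4, 1 mM EDTA, pH 6.3. Assays used 50 μM Cbz-Gly-ONp in buffer with 20% CH3CN, followed at 340 nm and corrected for spontaneous hydrolysis. Analysis was by Kitz–Wilson, with kobsd taken from slopes of semilog activity-versus-time plots.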

Q: For `CC(=O)N[C@@H](Cc1ccccc1)C(=O)NN(Cc1ccccc1)C(=O)Oc1ccccc1`, which kobs/[I] is on record?
A: The kobs/[I] was 0.3 M⁻¹ s⁻¹.

Target: T1, Papain (Carica papaya)
Experiment: Specificity constant is determined from the ratio of the inactivation rate constants (Kcat/Km)of the papain

Q: `C[C@H](NC(=O)OCc1ccccc1)C(=O)Oc1ccc([N+](=O)[O-])cc1` was tested. Which k cat/Km did it give?
A: The k cat/Km was 800000 M⁻¹ s⁻¹.

Q: For `O=C(N[C@@H](Cc1ccccc1)C(=O)Oc1ccc([N+](=O)[O-])cc1)OCc1ccccc1`, which k cat/Km is on record?
A: Its k cat/Km is 120000 M⁻¹ s⁻¹.

Target: T1, Papain (Carica papaya)
Experiment: The apparent second-order rate constant for inactivation of papain enzyme. Apparent rate constant was determined from repeats of Kobs vs [I] using at least 5 values of [I].
Procedure, shortened: as §2

Q: With `CC(=O)N[C@@H](Cc1ccccc1)C(=O)NNC(=O)Oc1ccccc1` as the compound, how does the k2/Ki read?
A: The k2/Ki was 67600 M⁻¹ s⁻¹.

Q: How did the k2/Ki turn out when `CC(=O)N[C@@H](Cc1ccccc1)C(=O)N/N=C(/N)S` was run?
A: The k2/Ki was 0.03 M⁻¹ s⁻¹.

Q: Which k2/Ki does the source give for `CC(=O)N[C@@H](Cc1ccccc1)C(=O)NNC(=O)OCCCl` here?
A: The k2/Ki was 1150 M⁻¹ s⁻¹.

Q: For `CC(=O)N[C@@H](Cc1ccccc1)C(=O)NNC(=O)OCC(Cl)(Cl)Cl`, which k2/Ki is on record?
A: Its k2/Ki is 11800 M⁻¹ s⁻¹.

Q: `CC(=O)N[C@@H](Cc1ccccc1)C(=O)NNC(=O)Nc1ccc([N+](=O)[O-])cc1` was tested. Which k2/Ki did it give?
A: The k2/Ki was 1 M⁻¹ s⁻¹.

Q: Which k2/Ki does the source give for `CC(=O)N[C@@H](Cc1ccccc1)C(=O)NNC(=O)OCc1ccccc1` here?
A: The k2/Ki was 30500 M⁻¹ s⁻¹.

Q: For `CCOC(=O)N(C)NC(=O)[C@H](Cc1ccccc1)NC(C)=O`, which k2/Ki is on record?
A: The k2/Ki was 0.05 M⁻¹ s⁻¹.

Q: `COC(=O)NNC(=O)[C@H](Cc1ccccc1)NC(C)=O` was tested. Which k2/Ki did it give?
A: Its k2/Ki is 19 M⁻¹ s⁻¹.

Q: For `CC(=O)N[C@@H](Cc1ccccc1)C(=O)NN(C)C(=O)OCC(Cl)(Cl)Cl`, which k2/Ki is on record?
A: The k2/Ki was 12 M⁻¹ s⁻¹.

Q: For `CC(=O)N[C@@H](Cc1ccccc1)C(=O)NNC(N)=O`, which k2/Ki is on record?
A: The k2/Ki was 4 M⁻¹ s⁻¹.

Q: With `CC(=O)N[C@@H](Cc1ccccc1)C(=O)NN(C)C(=O)Oc1ccccc1` as the compound, how does the k2/Ki read?
A: The k2/Ki was 110 M⁻¹ s⁻¹.

Q: For `CC(=O)N[C@@H](Cc1ccccc1)C(=O)NNC(=O)Oc1ccc([N+](=O)[O-])cc1`, which k2/Ki is on record?
A: Its k2/Ki is over 70000 M⁻¹ s⁻¹.

Q: Which k2/Ki does the source give for `COC(=O)N(C)NC(=O)[C@H](Cc1ccccc1)NC(C)=O` here?
A: Its k2/Ki is 0.05 M⁻¹ s⁻¹.

Q: For `CC(=O)N[C@@H](Cc1ccccc1)C(=O)NNC(=O)OCCBr`, which k2/Ki is on record?
A: The k2/Ki was 1250 M⁻¹ s⁻¹.

Q: How did the k2/Ki turn out when `CC(=O)N[C@@H](Cc1ccccc1)C(=O)NNC(=O)OCC(C)C` was run?
A: The k2/Ki was 55 M⁻¹ s⁻¹.

Q: How did the k2/Ki turn out when `CCOC(=O)NNC(=O)[C@H](Cc1ccccc1)NC(C)=O` was run?
A: Its k2/Ki is 47 M⁻¹ s⁻¹.

Target: Cathepsin B (Bos taurus) (UniProt P07688)
Experiment: Specificity constant is determined from the ratio of the inactivation rate constants (Kcat/Km)of the cathepsin B.

Q: For `CC(=O)N[C@@H](Cc1ccccc1)C(=O)NNC(=O)Oc1ccccc1`, which k cat/Km is on record?
A: Its k cat/Km is 7730 M⁻¹ s⁻¹.

Q: `NCCCC[C@H](NC(=O)OCc1ccccc1)C(=O)Oc1ccc([N+](=O)[O-])cc1` was tested. Which k cat/Km did it give?
A: The k cat/Km was 776000 M⁻¹ s⁻¹.

Q: `CC(=O)N[C@@H](Cc1ccccc1)C(=O)NNC(=O)OCC(Cl)(Cl)Cl` was tested. Which k cat/Km did it give?
A: The k cat/Km was 730 M⁻¹ s⁻¹.

Q: For `CC(=O)N[C@@H](Cc1ccccc1)C(=O)NN(C)C(=O)Oc1ccccc1`, which k cat/Km is on record?
A: The k cat/Km was 18 M⁻¹ s⁻¹.

Q: With `C[C@H](NC(=O)OCc1ccccc1)C(=O)Oc1ccc([N+](=O)[O-])cc1` as the compound, how does the k cat/Km read?
A: Its k cat/Km is 450000 M⁻¹ s⁻¹.

Q: How did the k cat/Km turn out when `O=C(N[C@@H](Cc1ccccc1)C(=O)Oc1ccc([N+](=O)[O-])cc1)OCc1ccccc1` was run?
A: Its k cat/Km is 80000 M⁻¹ s⁻¹.

Target: Cathepsin B (Bos taurus) (UniProt P07688)
Experiment: The apparent second-order rate constant for inactivation of bovine cathepsin B enzyme. Apparent rate constant was determined from repeats of Kobs vs [I] using at least 5 values of [I], where I=0.95 mM
Procedure, shortened: as §1

Q: For `CC(=O)N[C@@H](Cc1ccccc1)C(=O)NN(C)C(=O)OCC(Cl)(Cl)Cl`, which kobs/[I] is on record?
A: Its kobs/[I] is 0.34 M⁻¹ s⁻¹.

Q: Which kobs/[I] does the source give for `CC(=O)N[C@@H](Cc1ccccc1)C(=O)NN(Cc1ccccc1)C(=O)Oc1ccccc1` here?
A: The kobs/[I] was under 0.2 M⁻¹ s⁻¹.

Target: T1, Papain (Carica papaya)
Experiment: Specificity constant is determined from the ratio of the inactivation rate constants (Kcat/Km)of the papaine.

Q: Which k cat/Km does the source give for `CC(=O)N[C@@H](Cc1ccccc1)C(=O)NNC(=O)Oc1ccccc1` here?
A: The k cat/Km was 67600 M⁻¹ s⁻¹.

Q: How did the k cat/Km turn out when `CC(=O)N[C@@H](Cc1ccccc1)C(=O)NNC(=O)OCC(Cl)(Cl)Cl` was run?
A: The k cat/Km was 11800 M⁻¹ s⁻¹.

Q: `CC(=O)N[C@@H](Cc1ccccc1)C(=O)NN(C)C(=O)Oc1ccccc1` was tested. Which k cat/Km did it give?
A: The k cat/Km was 110 M⁻¹ s⁻¹.
